{"source": "ChEMBL document CHEMBL1132300", "about": "“1,3-Disubstituted benzazepines as novel, potent, selective neuropeptide Y Y1 receptor antagonists” (J Med Chem, 1999)"}
{"molecular_target": "T1, Neuropeptide Y receptor type 1 (Homo sapiens, UniProt P25929)", "T1 sequence (P25929 whole entry)": "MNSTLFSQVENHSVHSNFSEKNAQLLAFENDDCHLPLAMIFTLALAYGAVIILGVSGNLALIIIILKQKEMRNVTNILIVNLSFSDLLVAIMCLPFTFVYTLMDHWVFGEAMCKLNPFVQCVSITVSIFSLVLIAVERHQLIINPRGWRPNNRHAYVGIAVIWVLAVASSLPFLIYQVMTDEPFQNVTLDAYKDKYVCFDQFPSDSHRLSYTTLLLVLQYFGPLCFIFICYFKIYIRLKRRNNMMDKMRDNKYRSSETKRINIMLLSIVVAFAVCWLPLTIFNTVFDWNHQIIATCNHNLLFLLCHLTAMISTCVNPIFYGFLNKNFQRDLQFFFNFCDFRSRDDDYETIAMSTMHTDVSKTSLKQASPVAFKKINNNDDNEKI", "experiment": "In vitro binding affinity towards Neuropeptide Y receptor type 1 was determined as potency to displace [125I]-peptide YY binding to human neuroblastoma SK-N-MC cells", "assay_type": "cell-based", "how_it_was_run": "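Intact SK-N-MC cells grown 2 days, washed with HEPES (20 mM)-buffered Hank's solution pH 7.4 plus 1% BSA, then incubated with 0.1 nM [125I]PYY and varying concentrations of unlabeled compound at 37 °C for 60 min. Washed twice with ice-cold buffer, lysed in 1 N NaOH, gamma-counted. Nonspecific binding defined with 10^-6 M NPY.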", "units": {"Ki": "nM"}}
{"compound": "C/N=C(/Nc1ccc(O)cc1)NC1CCc2ccccc2N(Cc2cccc(NC(=O)NC(C)C)c2)C1=O", "note": "(stereo not drawn)", "Ki": 7.3}
{"compound": "CC(C)NC(=O)Nc1cccc(CN2C(=O)C(NC(=O)Nc3ccc4ncccc4c3)CCc3ccccc32)c1", "note": "(stereo not drawn)", "Ki": 56}
{"compound": "O=C(Nc1ccccc1)NC1CCc2ccccc2N(Cc2cccc(NC(=O)N3CCOCC3)c2)C1=O", "note": "(stereo not drawn)", "Ki": "> 10000"}
{"compound": "CC(C)NC(=O)Nc1cccc(CN2C(=O)C(N=C(Nc3ccc(O)cc3)NC(C)C)CCc3ccccc32)c1", "note": "(stereo not drawn)", "Ki": 36}
{"compound": "CC(C)NC(=O)Nc1cccc(CN2C(=O)C(NC(=O)Nc3ccccn3)CCc3ccccc32)c1", "note": "(stereo not drawn)", "Ki": 240}
{"compound": "CC(C)NC(=O)Nc1cccc(CN2C(=O)C(NC(=O)Nc3ccc(-c4ccccc4)cc3)CCc3ccccc32)c1", "note": "(stereo not drawn)", "Ki": 610}
{"compound": "CC(C)NC(=O)Nc1cccc(CN2C(=O)C(NC(=O)Nc3ccc4ocnc4c3)CCc3ccccc32)c1", "note": "(stereo not drawn)", "Ki": 17}
{"compound": "CC(C)NC(=O)Nc1cccc(CN2C(=O)C(NC(=O)Oc3ccccc3)CCc3ccccc32)c1", "note": "(stereo not drawn)", "Ki": 2100}
{"compound": "CC(C)NC(=O)Nc1cccc(CN2C(=O)C(CNC(=O)Nc3ccccc3)CCc3ccccc32)c1", "note": "(stereo not drawn)", "Ki": 1400}
{"compound": "CC(C)NC(=O)Nc1cccc(CN2C(=O)C(COC(=O)Nc3ccccc3)CCc3ccccc32)c1", "note": "(stereo not drawn)", "Ki": 4100}
{"compound": "CC(C)NC(=O)Nc1cccc(CN2C(=O)C(NC(=O)Nc3ccc4c(c3)OCO4)CCc3ccccc32)c1", "note": "(stereo not drawn)", "Ki": 28}
{"compound": "CC(C)NC(=O)Nc1cccc(CN2C(=O)C(NC(=O)Nc3cc[nH]n3)CCc3ccccc32)c1", "note": "(stereo not drawn)", "Ki": "> 10000"}
{"compound": "CC(C)NC(=O)Nc1cccc(CN2C(=O)C(OC(=O)Nc3ccccc3)CCc3ccccc32)c1", "note": "(stereo not drawn)", "Ki": 450}
{"compound": "CC(C)NC(=O)Nc1cccc(CN2C(=O)C(NC(=O)Nc3ccc4ccsc4c3)CCc3ccccc32)c1", "note": "(stereo not drawn)", "Ki": 7.8}
{"compound": "CC(C)NC(=O)Cc1cccc(CN2C(=O)C(NC(=O)Nc3ccccc3)CCc3ccccc32)c1", "note": "(stereo not drawn)", "Ki": 3800}
{"compound": "CC(C)NC(=O)Nc1cccc(CN2C(=O)C(NC(=O)Nc3ccc([N+](=O)[O-])cc3)CCc3ccccc32)c1", "note": "(stereo not drawn)", "Ki": 88}
{"compound": "CC(C)NC(=O)Nc1cccc(CN2C(=O)C(NC(=O)Nc3ccccc3)CCCc3ccccc32)c1", "note": "(stereo not drawn)", "Ki": 56}
{"compound": "CC(C)NC(=O)Nc1cccc(CN2C(=O)C(NC(=O)Nc3ccc4[nH]ncc4c3)CCc3ccccc32)c1", "note": "(stereo not drawn)", "Ki": 26}
{"compound": "CC(C)NC(=O)Nc1cccc(CN2C(=O)C(NC(=O)Nc3ccc4c(c3)C(=O)N(C)C4=O)CCc3ccccc32)c1", "note": "(stereo not drawn)", "Ki": 780}
{"compound": "O=C(Nc1ccccc1)NC1CCc2ccccc2N(Cc2cccc(NC(=O)Oc3ccccc3)c2)C1=O", "note": "(stereo not drawn)", "Ki": "> 10000"}
{"compound": "CC(C)NC(=O)Nc1cccc(CN2C(=O)C(NC(=O)Nc3ccccc3F)CCc3ccccc32)c1", "note": "(stereo not drawn)", "Ki": 7.6}
{"compound": "O=C(Nc1cccc(CN2C(=O)C(NC(=O)Nc3ccccc3)CCc3ccccc32)c1)NC1CC1", "note": "(stereo not drawn)", "Ki": 910}
{"compound": "CNC(=O)Nc1cccc(CN2C(=O)C(NC(=O)Nc3ccccc3)CCc3ccccc32)c1", "note": "(stereo not drawn)", "Ki": 7300}
{"compound": "CC(C)NC(=O)Nc1cccc(CN2C(=O)C(/N=C(\\N)Nc3ccc(O)cc3)CCc3ccccc32)c1", "note": "(stereo not drawn)", "Ki": 2.9}
{"compound": "CC(C)NC(=O)Nc1cccc(CN2C(=O)C(NC(=O)Nc3ccc4sccc4c3)CCc3ccccc32)c1", "note": "(stereo not drawn)", "Ki": 13}
{"compound": "CC(C)NC(=O)Nc1cccc(CN2C(=O)C(NC(=O)Nc3ccccc3)COc3ccccc32)c1", "note": "(stereo not drawn)", "Ki": 470}
{"compound": "CC(C)NC(=O)Nc1cccc(CN2C(=O)C(NC(=O)Nc3ccc4c(c3)OCCO4)CCc3ccccc32)c1", "note": "(stereo not drawn)", "Ki": 18}
{"compound": "C/N=C(/Nc1ccccc1)NC1CCc2ccccc2N(Cc2cccc(NC(=O)NC(C)C)c2)C1=O", "note": "(stereo not drawn)", "Ki": 15}
{"compound": "O=C(Nc1ccccc1)Nc1cccc(CN2C(=O)C(NC(=O)Nc3ccccc3)CCc3ccccc32)c1", "note": "(stereo not drawn)", "Ki": "> 10000"}
{"compound": "COc1ccc(NC(=O)NC2CCc3ccccc3N(Cc3cccc(NC(=O)NC(C)C)c3)C2=O)cc1", "note": "(stereo not drawn)", "Ki": 80}
{"compound": "CC(C)NC(=O)Nc1cccc(CN2C(=O)C(NS(=O)(=O)c3ccccc3)CCc3ccccc32)c1", "note": "(stereo not drawn)", "Ki": 5500}
{"compound": "CC(C)NC(=O)Nc1nc(CN2C(=O)C(NC(=O)Nc3ccc(F)cc3F)CCc3ccccc32)cs1", "note": "(stereo not drawn)", "Ki": "> 10000"}
{"compound": "CC(C)NC(=O)Nc1cccc(CN2C(=O)C(NC(=O)Nc3ccc(N(C)C)cc3)CCc3ccccc32)c1", "note": "(stereo not drawn)", "Ki": 66}
{"compound": "CC(C)NC(=O)Nc1cccc(CN2C(=O)C(NC(=O)Nc3nc4ccccc4s3)CCc3ccccc32)c1", "note": "(stereo not drawn)", "Ki": 690}
{"compound": "CC(C)NC(=O)Nc1cccc(CN2C(=O)C(NC(=O)Nc3ccc(O)cc3)CCc3ccccc32)c1", "note": "(stereo not drawn)", "Ki": 82}
{"compound": "CC(C)NC(=O)Nc1cccc(CN2C(=O)C(NC(=O)Nc3ccc4[nH]ccc4c3)CCc3ccccc32)c1", "note": "(stereo not drawn)", "Ki": 18}
{"compound": "COC(=O)Nc1cccc(CN2C(=O)C(NC(=O)Nc3ccccc3)CCc3ccccc32)c1", "note": "(stereo not drawn)", "Ki": "> 10"}
{"compound": "CC(C)NC(=O)Nc1cccc(CN2C(=O)C(NC(=O)Nc3cc(F)cc(F)c3)CCc3ccccc32)c1", "note": "(stereo not drawn)", "Ki": 86}
{"compound": "CC(C)NC(=O)Nc1cccc(CN2C(=O)C(NC(=O)Nc3ccc(F)cc3F)CCc3ccccc32)c1", "note": "(stereo not drawn)", "Ki": 7.8}
{"compound": "CC(C)OC(=O)Nc1cccc(CN2C(=O)C(NC(=O)Nc3ccccc3)CCc3ccccc32)c1", "note": "(stereo not drawn)", "Ki": 690}
{"compound": "CC(C)NC(=O)Nc1cccc(CN2C(=O)C(NC(=O)Nc3ccc4scnc4c3)CCc3ccccc32)c1", "note": "(stereo not drawn)", "Ki": 24}
{"compound": "CC(C)NC(=O)Nc1cccc(CN2C(=O)C(N=C(NCCO)Nc3ccc(O)cc3)CCc3ccccc32)c1", "note": "(stereo not drawn)", "Ki": 65}
{"compound": "CC(C)NC(=O)Nc1cccc(CN2C(=O)C(NC(=O)Nc3ccc4c(c3)CCC4)CCc3ccccc32)c1", "note": "(stereo not drawn)", "Ki": 17}
{"compound": "CC(C)NC(=O)Nc1cccc(CN2C(=O)C(NC(=O)Nc3ccncc3)CCc3ccccc32)c1", "note": "(stereo not drawn)", "Ki": 83}
{"compound": "CC(C)NC(=O)Nc1cccc(CN2C(=O)C(NC(=O)Nc3ccc4ccoc4c3)CCc3ccccc32)c1", "note": "(stereo not drawn)", "Ki": 7.8}
{"compound": "CC(C)NC(=O)Nc1cccc(CN2C(=O)C(NC(=O)Nc3ccc4c(c3)C(=O)NC4=O)CCc3ccccc32)c1", "note": "(stereo not drawn)", "Ki": 25}
{"compound": "CC(C)NC(=O)Nc1cccc(CN2C(=O)C(NC(=O)c3ccccc3)CCc3ccccc32)c1", "note": "(stereo not drawn)", "Ki": "> 10000"}
{"compound": "CC(C)NC(=O)Nc1cccc(CN2C(=O)C(NC(=O)Nc3cccc(F)c3F)CCc3ccccc32)c1", "note": "(stereo not drawn)", "Ki": 100}
{"compound": "CC(C)(C)OC(=O)Nc1cccc(CN2C(=O)C(NC(=O)Nc3ccccc3)CCc3ccccc32)c1", "note": "(stereo not drawn)", "Ki": 1200}
{"compound": "CC(C)NC(=O)Nc1cccc(CN2C(=O)C(NC(=O)Nc3ccc(Cl)cc3)CCc3ccccc32)c1", "note": "(stereo not drawn)", "Ki": 71}
{"compound": "CC(C)CNC(=O)Nc1cccc(CN2C(=O)C(NC(=O)Nc3ccccc3)CCc3ccccc32)c1", "note": "(stereo not drawn)", "Ki": 140}
{"compound": "CN(C(=O)OC(C)(C)C)c1cccc(CN2C(=O)C(NC(=O)Nc3ccccc3)CCc3ccccc32)c1", "note": "(stereo not drawn)", "Ki": "> 10000"}
{"compound": "CC(C)NC(=O)Nc1cccc(CN2C(=O)C(NC(=O)Nc3nccs3)CCc3ccccc32)c1", "note": "(stereo not drawn)", "Ki": 160}
{"compound": "CC(C)(C)NC(=O)Nc1cccc(CN2C(=O)C(NC(=O)Nc3ccccc3)CCc3ccccc32)c1", "note": "(stereo not drawn)", "Ki": 75}
{"compound": "CC(C)NC(=O)Nc1cccc(CN2C(=O)C(NC(=O)Nc3ccccc3)CCc3ccccc32)c1", "note": "(stereo not drawn)", "Ki": 43}
{"compound": "CC(C)NC(=O)Nc1cccc(CN2C(=O)C(NC(=O)Nc3ccc(N)cc3)CCc3ccccc32)c1", "note": "(stereo not drawn)", "Ki": 200}
{"compound": "CC(C)NC(=O)Nc1cccc(CN2C(=O)C(NC(=O)Nc3cnc4ccccc4c3)CCc3ccccc32)c1", "note": "(stereo not drawn)", "Ki": 140}
{"compound": "CC(C)NC(=O)Nc1cccc(CN2C(=O)C(NC(=O)Nc3ccc4ncsc4c3)CCc3ccccc32)c1", "note": "(stereo not drawn)", "Ki": 5.1}
{"compound": "Nc1cccc(CN2C(=O)C(NC(=O)Nc3ccccc3)CCc3ccccc32)c1", "note": "(stereo not drawn)", "Ki": "> 10000"}
{"compound": "CC(C)NC(=O)Nc1cccc(CN2CCCCC(NC(=O)Nc3ccccc3)C2=O)c1", "note": "(stereo not drawn)", "Ki": 7000}
{"compound": "CC(C)NC(=O)Nc1cccc(CN2C(=O)C(NC(=O)Nc3ccc(F)cc3)CCc3ccccc32)c1", "note": "(stereo not drawn)", "Ki": 29}
{"compound": "CC(C)NC(=O)Nc1cccc(CN2C(=O)C(NC(=O)Nc3nncs3)CCc3ccccc32)c1", "note": "(stereo not drawn)", "Ki": 150}
{"compound": "NC(=O)Nc1cccc(CN2C(=O)C(NC(=O)Nc3ccccc3)CCc3ccccc32)c1", "note": "(stereo not drawn)", "Ki": "> 10000"}
